# PMI act hi M6P = increases human PMI activity with near-saturating mannose 6-phosphate | P34949 | coupled PMI enzyme assay, resazurin fluorescence, 20 min; active compounds read high; 1 = untreated enzyme, 0 = substrate-free blank | activation factor at 20 µM | actives 0.34% (n = 190,000) | AID 1216;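 active = activation factor of 2 or more at 20 µM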
# Target sequence (P34949 whole entry, looked up): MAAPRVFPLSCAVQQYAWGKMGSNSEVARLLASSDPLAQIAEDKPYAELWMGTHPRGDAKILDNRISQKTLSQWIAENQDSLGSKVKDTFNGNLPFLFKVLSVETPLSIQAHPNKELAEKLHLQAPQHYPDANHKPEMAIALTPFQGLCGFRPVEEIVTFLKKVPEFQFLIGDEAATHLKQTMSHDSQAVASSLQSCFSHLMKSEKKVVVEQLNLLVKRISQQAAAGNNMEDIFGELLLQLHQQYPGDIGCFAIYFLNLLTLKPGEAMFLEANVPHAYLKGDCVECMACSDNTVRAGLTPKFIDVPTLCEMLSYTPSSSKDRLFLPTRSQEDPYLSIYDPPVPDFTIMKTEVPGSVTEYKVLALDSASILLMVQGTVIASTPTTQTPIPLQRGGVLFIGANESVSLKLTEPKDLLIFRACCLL
#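 Material: human phosphomannose isomerase with PGI, G6PDH, diaphorase coupling enzymes; amount: PMI at 15 ng/mL final; also added: Mannose-6-phosphate 1.0 mM (near-saturating) plus 0.22 mM NADP+; incubation: enzyme reaction with compound 20 min at room temperature; signal: resorufin fluorescence (Ex 544/Em 590 nm) from resazurin via diaphorase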
# Lmaj promast = Leishmania major promastigote growth inhibition. Leishmania major promastigotes, resazurin fluorescence viability. inhibition, % at 10 µM. actives 9% (n = 200,000); in the data active = inhibition above about 50%;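 note: promastigotes grown with compound for 44 hours at 28 °C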
# PMI act = phosphomannose isomerase (human) activation; actives 0.005% (n = 190,000); activation factor at 20 µM; AID 1214; P34949; purified human PMI, coupled resazurin fluorescence, 20 min; active compounds read high; 1 = vehicle control, 0 substrate-free wells;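 active = activation factor of 2 or more at 20 µM, relative to plate controls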
# bCat KO growth = beta-catenin-lacking colon tumor cell growth suppression; HCT116 beta-catenin knockout viability, CellTiter-Glo, 60 h; active compounds read low; viability, % at 10 µM; actives 1.5% (n = 140,000); AID 818;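 active = viability at or under a set limit, the compound median less 4 SD, cut at about 6% in these data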
# HCT116 PTEN-null = PTEN-deleted cell growth suppression; AID 827; HCT116 PTEN-null viability, CellTiter-Glo, 60 h; active compounds read low; actives 1.2% (n = 140,000); viability, % at 10 µM;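 active = viability at or below a set limit, 4 SD under the median of all tested compounds, cut at about 3.7% in these data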;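 note: PTEN knockout HCT116 line with beta catenin targeted HCT116 as companion control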
# Numbers stand for hits; i = inactive; nt = no result given. Sampled rows, rich in hits. Any-hit rate of the full collection: about 9.6%.
SMILES,PMI act hi M6P,Lmaj promast,PMI act,bCat KO growth,HCT116 PTEN-null
COc1ccc(OC)c(C2C(C(N)=O)=C(C)Nc3nc(CCCO)nn32)c1 (stereo not given),i,i,i,i,i
CC1CC(C)CN(CCCNC(=O)c2ccc3c(c2)NC(=O)C(N2CCCCC2)S3)C1 (stereo not given),i,i,i,i,i
CCOc1cc(C(=O)N/N=C/C2CC=CCC2)cc(OCC)c1OCC (stereo not given),i,i,i,i,i
NS(=O)(=O)c1ccc(N2N=C(c3ccccc3)CC2c2ccc(F)cc2)cc1 (stereo not given),i,98.3,i,i,i
CC(C)CC(=O)NC(=S)Nc1cccc(NC(=O)c2ccccc2)c1,i,100,i,i,i
O=C(CSc1nnc(-c2csc3c2CCCC3)o1)Nc1ccccc1,i,i,i,i,i
Cc1ccc(Oc2ccc(OCC(=O)NC(CC(C)C)C(=O)O)cc2)cc1 (stereo not given),i,i,i,nt,nt
CC1(C)CC(NC(=O)CCc2nnc(CCCCc3ccccc3)o2)CCO1 (stereo not given),i,i,i,nt,nt
O=C(NC(=S)N1CCN(c2ccc(F)cc2)CC1)C12CC3CC(CC(C3)C1)C2,i,80,i,i,i
CCOc1ccc(S(=O)(=O)Nc2nc3ccccc3nc2N2CCN(C)CC2)cc1,i,100,i,i,i
CCOC(=O)c1ccc(NC(=O)N2CCN(Cc3ccccc3)CC2)cc1,i,i,i,nt,nt
COc1cccc(-c2csc(N3CCN(S(=O)(=O)c4ccc(F)cc4)CC3)n2)c1,i,i,i,i,i
Cn1cc(C(N)=O)c2ccccc21,i,i,i,nt,nt
C=CCO/N=C(/C)c1c(O)c(CC)c(-c2ccccc2)n(-c2ccccc2)c1=O,i,51,i,i,i
Cc1ccc2c(c1)NC(=O)C(CC(=O)NCCCN1CCN(c3cc(Cl)ccc3C)CC1)O2 (stereo not given),i,i,i,5.8,i
COc1ccc(NC(=O)C23CC4CC(C2)CC(n2cnc(Br)n2)(C4)C3)cc1OC,i,i,i,i,i
O=C(Nc1ccccc1N1CCN(C(=O)c2ccc(Cl)cc2)CC1)c1cccnc1,i,i,i,i,i
NS(=O)(=O)c1ccc(NC(=O)c2ccc(S(=O)(=O)N3CCc4ccccc43)cc2)cc1,i,i,i,nt,nt
Oc1ccc2ccccc2c1C=NCc1cn2ccsc2n1,i,95.2,i,i,i
Cc1nn(-c2cccc(Cl)c2)c2nc(-c3ccncc3)cc(C(=O)N3CCOCC3)c12,i,i,i,nt,nt
CC(=O)c1c(C)oc2c1C(=O)c1ccccc1C2=O,i,i,i,2.6,1.9
COc1cc2c(cc1OC)C(c1ccc(-c3ccc(Cl)cc3Cl)o1)=NCC2,i,i,i,i,i
COc1ccc(C2CC(c3cccs3)=NN2c2nc(-c3ccccc3)cs2)cc1OC (stereo not given),2.1,i,i,i,i
COc1cccc(CC2CC(=O)N(c3ccc4c(C)cc(=O)oc4c3)C2=O)c1 (stereo not given),i,i,i,nt,nt
Cc1cc(OCCCCCNCCO)cc(C)c1Cl,i,98,i,i,3.6
SMILES,PMI act hi M6P,Lmaj promast,PMI act,bCat KO growth,HCT116 PTEN-null
CCOC(=O)N1CCN(CCC(=O)Nc2ccc(OC(F)(F)F)cc2)CC1,i,91.6,i,i,i
Cc1ccc(OCC(=O)Nc2ccc(CN3CCCCC3)cc2)c(C)c1,i,i,i,nt,nt
COc1cc(S(=O)(=O)NCCc2ccc3c(c2)OCO3)ccc1-n1cnnn1,i,i,i,i,i
COC(=O)c1sc2nc(-c3ccccc3)nc(N3CCN(C)CC3)c2c1C,i,55,i,i,i
COC(=O)c1c(NC(=O)CC2Nc3ccccc3NC2=O)sc(C)c1C (stereo not given),i,i,i,1.6,1.9
O=C1Cc2ccccc2C(=O)N1Cc1ccccc1,i,i,i,i,i
OCCNCc1cccc(OCc2ccc(Cl)cc2)c1,i,54.3,i,nt,nt
CCCn1ncc(CN2CCC(CO)(CC3CCCCO3)CC2)c1C (stereo not given),i,i,i,nt,nt
O=c1cc(-c2ccccc2)[nH]c2nc3ccccc3n12,i,i,i,i,i
COC1CCCCC1NS(=O)(=O)c1ccc(Cl)cc1 (stereo not given),i,i,i,i,i
Cc1nonc1CN(C)C(=O)CC1C(=O)NCCN1Cc1ccccc1C(F)(F)F (stereo not given),i,i,i,nt,nt
CCN(CC)c1ccc(/C=N/NC(=S)NC)c(O)c1,i,83.3,i,nt,nt
COC(=O)c1cc2c(ccn2-c2ccc(F)cc2)n1CC(C)C,i,98,i,i,i
O=C1c2ccccc2C(=O)c2c1oc(C(F)(F)F)c2C(=O)c1ccccc1,i,99,i,2.0,1.8
Nc1ccc(Cc2ccc(N)c(O)c2)cc1O,i,99,i,nt,nt
CCOC(=O)N1CCN(S(=O)(=O)c2ccc(C(=O)NNc3nc4c(C)cc(C)cc4s3)cc2)CC1,i,88,i,i,i
CC1CC(C)CN(CC(C)(C)NS(=O)(=O)c2ccc(Cl)cc2)C1 (stereo not given),i,95.2,i,i,i
Cc1cc(C)c2ccc(=S)[nH]c2n1,2.5,i,i,nt,nt
Cc1cccc(C)c1NC(=O)CCCSc1nnc(-c2ccc(Cl)cc2)n1-c1ccccc1,i,56.5,i,i,i
O=C(CN1C(=O)C2CC=CCC2C1=O)NCC1COc2ccccc2O1 (stereo not given),i,i,i,i,i
CNc1ccc(Br)cc(C(=O)/C=C/c2ccc3c(c2)OCO3)c1=O,i,72,i,i,i
COc1ccccc1NC(=S)N1CCN(Cc2ccccc2)CC1,i,83,i,i,i
COc1ccc(CCNC(=S)NC2CCN(Cc3ccccc3)CC2)cc1OC,i,i,i,nt,nt
Clc1cccc(Nc2nc(-c3cccnc3)cs2)c1,nt,54,nt,nt,nt
CCOC(=O)c1ccc(NC(=O)CSc2nc3cccnc3n2C)cc1,i,i,i,i,i
O=C(N/N=C\c1ccc(-c2cccc(Cl)c2)o1)C(=O)NC1CCCC1,i,i,i,nt,nt
COc1ccc(N(CC(=O)Nc2cc(OC)ccc2OC)S(=O)(=O)c2c(C)nn(C)c2C)cc1,i,100.0,i,i,i
